Assay outcomes: PubChem, several laboratories
Rows were chosen to be rich in hits. Some 9.8% of all compounds tested hit in one or more screens of this group.
WT yeast gro inh: growth inhibition of WT yeast, mitochondrial fusion screen | 2.1% of 190,000 active | inhibition, % at 10 µM | mitochondrial fusion phenotypic screen, WT strain | AID 1362; in the data active means inhibition above about 58%; tested in S. cerevisiae
PMI act satM6P: PMI (human) activation, high substrate | P34949 | coupled PMI enzyme assay, resazurin fluorescence, 20 min; active compounds read high; 1 = untreated enzyme, 0 = substrate-free blank | activation factor at 20 µM | 0.34% of 190,000 active | AID 1216;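 active means activation factor of 2 or more at 20 µM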
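Test system: human PMI in coupled enzyme assay; Input: PMI at 15 ng/mL final; Medium: HEPES buffer, pH 7.4; Schedule: 20 min incubation at room temperature; Technique: resorufin fluorescence at Ex 544/Em 590 nm; Compound: 20 µM single dose; Probe or stimulus: Near-saturating mannose-6-phosphate, 1.0 mM.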
Calpain2 inh: calpain II (pig) inhibition. purified calpain II, fluorogenic peptide substrate, 30 min. inhibition, % at 16 µM. 0.37% of 220,000 active;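 active means inhibition above about 50%, limit read from the data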
Rad51 HR inh: Rad51 (human) homologous recombination inhibition; AID 1385; inhibition, % at 10 µM; Q06609; hRad51 DNA strand exchange, fluorescence dequenching; 0.085% of 200,000 active;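 active means inhibition above 40% at the single screening dose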;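 further: 0% = DMSO control wells and 100% = blanks with heterologous ssDNA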
Target sequence (Q06609 whole entry, looked up): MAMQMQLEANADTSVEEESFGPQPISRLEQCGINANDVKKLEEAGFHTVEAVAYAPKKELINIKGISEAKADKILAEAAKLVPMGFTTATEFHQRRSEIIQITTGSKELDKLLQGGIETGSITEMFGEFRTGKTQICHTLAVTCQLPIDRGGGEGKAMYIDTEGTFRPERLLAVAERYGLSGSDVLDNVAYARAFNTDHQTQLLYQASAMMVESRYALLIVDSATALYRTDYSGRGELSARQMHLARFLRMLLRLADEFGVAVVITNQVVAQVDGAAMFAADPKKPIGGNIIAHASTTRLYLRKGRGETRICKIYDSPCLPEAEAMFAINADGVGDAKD
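material = hRad51 filaments on single-stranded DNA | reagent = Donor/quencher-labelled 47-bp dsDNA substrate | compound = 10 µM final, single point | schedule = strand-exchange reaction 15 min at room temperature | measured by = fluorescein emission 520 nm, excitation 485 nm | read-out basis = % inhibition versus plate control and blank means | benchmarks = plate controls and plate blanks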
PMI activator: increases human mannose-6-phosphate isomerase activity; P34949; purified human PMI, coupled resazurin fluorescence, 20 min; active compounds read high; 1 = vehicle control, 0 substrate-free wells; activation factor at 20 µM; 0.005% of 190,000 active; AID 1214;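 active means activation factor of 2 or more at 20 µM, relative to plate controls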
Lmaj promast: inhibitors of Leishmania major promastigote growth. Leishmania major promastigotes, resazurin fluorescence viability. inhibition, % at 10 µM. 9% of 200,000 active; in the data active means inhibition above about 50%;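 further: promastigotes grown with compound for 44 hours at 28 °C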
* marks the source's active call; other numbers are inactive results; i = inactive; / = not tested or not shown.

SMILES | WT yeast gro inh | PMI act satM6P | Calpain2 inh | Rad51 HR inh | PMI activator | Lmaj promast
O=C(Nc1ccc(NC(=O)c2ccccc2O)cc1)Nc1ccc(F)cc1F | / | / | -144 | 10 | / | /
CCN(CC)C(=O)C12CC3CC(CC(Br)(C3)C1)C2 | -6 | 1.1 | -10 | 14 | 1.2 | -8
CCCNC(=O)COc1cccc(C(=O)NCc2ccccc2)c1 | -5 | 1 | -6 | 5 | 1 | -6
COC(=O)Cn1c(=NC(=O)c2ccc(OC)c(OC)c2)sc2cc(OC)ccc21 | -8 | 1.1 | -142 | -1 | 1.1 | 48
O=C(NC1CC2CCCC(C1)N2CC(=O)N1CCCc2ccccc21)C1CCCCC1 (stereo not drawn) | -16 | 1.1 | -2 | 1 | 1 | 57*
S=C(NCc1cccc(Cl)c1)NC1CCCCC1 | 66* | 1 | -3 | / | 1 | 22
COc1cccc(OC)c1OCCCCN1CCCC1 | 66* | 0.9 | 2 | -6 | 0.9 | 66*
CCCNC(=O)CNC(=S)N(Cc1cc(OC)c(OC)c(OC)c1)C1CCCC1 | -30 | 1 | -1 | 9 | 0.8 | 54*
CCCCNC(=O)COC(=O)c1cc(C)oc1C | -11 | 1.1 | -21 | 3 | 1.1 | 0
O=C(CN1C(=O)CCC1=O)Nc1ccc(Cc2ccc(NC(=O)CN3C(=O)CCC3=O)cc2)cc1 | 4 | 0.9 | -34 | 5 | 1 | -6
COc1cccc(/C=N/NC(=O)C(=O)NCc2cccnc2)c1O | -3 | 1.2 | 3 | 1 | 0.9 | 98*
N/C(=N\c1nc(CSc2ccccn2)cc(=O)[nH]1)Nc1ccc(Cl)cc1Cl | / | / | -9 | 6 | / | /
CC1(C(=O)O)CCC(C(=O)N2CCCCC2)C1(C)C (stereo not drawn) | -10 | 0.9 | -21 | -3 | 0.9 | 1
Cc1sc2nc(-c3ccccc3)oc(=O)c2c1C | 2 | 1 | -35 | / | 1 | -2
CCOc1cc(CNCc2ccccn2)cc(Cl)c1OCC | -33 | 1.2 | -24 | 9 | 1.1 | 2
COc1ccc(CNC(=O)C/C(C)=N/NC(=O)c2cnccn2)cc1 | 2 | 1 | -12 | 18 | 1 | -6
Cc1cccc(NC(=S)N(CCCN2CCOCC2)C(C)c2cc3ccccc3o2)c1 (stereo not drawn) | 42 | 0.9 | 15 | -2 | 0.9 | 81*
N#CC1=C2SCC(O)(c3ccccc3)N2C(=O)CC1c1ccccc1F (stereo not drawn) | 15 | 1 | 35 | -7 | 0.9 | 99*
CCOc1ccc(C(=O)NCCc2ccccc2)cc1 | 7 | 1 | -11 | 9 | 1 | 0
CCn1c(O)c(/C=C2\C=NN=C2c2ccccc2)sc1=S | / | / | -16 | -5 | / | /
CCN(CC)CCOc1ncnc2c1oc1ccccc12 | -8 | 1.1 | 19 | -5 | 1.1 | 45
COc1cccc(-c2nnc(NC(=O)c3ccc(S(=O)(=O)N4CC(C)OC(C)C4)cc3)o2)c1 (stereo not drawn) | -1 | 1 | i | / | 1 | 99*
c1cncc(-c2nc(N3CCOCC3)c3c4c(sc3n2)CCC4)c1 | -15 | 1 | -144 | -50 | 1 | 13
COc1ccc(N2CCN(C(=O)c3ccc(C)cc3)CC2)c([N+](=O)[O-])c1 | 30 | 1 | 34 | -3 | 1 | 54*
O=C(c1ccc2c(c1)OCO2)N1CCC(Cc2ccccc2)CC1 | / | / | 19 | -10 | / | /
SMILES | WT yeast gro inh | PMI act satM6P | Calpain2 inh | Rad51 HR inh | PMI activator | Lmaj promast
Cc1ccc(CNc2oc(-c3ccco3)nc2S(=O)(=O)c2ccccc2)cc1 | 63* | 1.2 | 19 | 0 | 1.5 | 36
CC(=O)C1=C(C)NC(SCC(=O)c2cc(Cl)ccc2Cl)=C(C#N)C1c1ccco1 (stereo not drawn) | / | 0.8 | / | -15 | 1.1 | 39
CC(=O)NC1=C(NC2CCS(=O)(=O)C2)C(=O)c2ccccc2C1=O (stereo not drawn) | 16 | 0.9 | 5 | 2 | 0.7 | 11
COc1ccc(OCC(=O)NCCc2c[nH]c3ccccc23)cc1 | -2 | / | -19 | 0 | / | 64*
CC1(C)CC(=O)c2c(oc3cc(O)c(O)cc23)C1 | -24 | 0.6 | -4 | -6 | 0.5 | 84*
Cc1cccc(N(CC(=O)Nc2ccccc2-c2ccccc2)S(=O)(=O)c2ccccc2)c1C | 21 | 0.9 | 4 | -9 | 0.8 | 50*
Cc1ccc(C(C)C)c(OCCCN(C)Cc2ccccc2)c1 | 43 | 0.7 | 6 | 0 | 1 | 96*
Cc1ccccc1CN(C)CC(=O)Nc1ccccc1-c1ccccc1 | 79* | 1 | 41 | -14 | 0.9 | 12
CCOC(=O)Cc1csc(NC(=O)CSc2nnc(-c3ccncc3)o2)n1 | 17 | 1 | 19 | / | 1 | 51*
CCNC(=S)N/N=C(\C)c1cc2ccccc2o1 | 8 | 0.9 | -27 | -3 | 0.9 | -5
CC(C)c1ccc(C2C3=C(CC(C)(C)CC3=O)NC3=C2C(=O)c2ccccc23)cc1 (stereo not drawn) | -2 | 0.9 | -65 | 0 | 0.9 | 89*
C=CCn1c(SCC(=O)N2CC(=O)Nc3ccccc32)nc2scc(-c3ccccc3)c2c1=O | -14 | 0.9 | -185 | 3 | 0.9 | 94*
C=CCC(O)(CC=C)C(C)N (stereo not drawn) | -13 | 1 | 2 | 10 | 0.9 | -5
COC(=O)c1ccc(NC(=O)CN2CCN(S(=O)(=O)c3cc(Cl)ccc3OC)CC2)cc1 | 3 | 1 | 7 | -6 | 0.9 | 99*
COc1ccc(Nc2nc(NCC3CCCO3)c3ccccc3n2)c(OC)c1 (stereo not drawn) | 13 | 1 | 8 | 3 | 1.1 | 100*
CN(CC1CCCO1)S(=O)(=O)c1ccc(C(=O)NCc2ccccc2)cc1 (stereo not drawn) | -6 | 1.1 | -19 | 9 | 1.1 | -3
COc1cc(/C=C/C(=O)OC(C)C(=O)Nc2c(C)n(C)n(-c3ccccc3)c2=O)ccc1OCC#N (stereo not drawn) | -16 | 1 | -61 | 8 | 1 | -16
CN1C(=O)NC(c2ccccc2)(C(F)(F)F)S/C1=C(/C#N)c1nnc(N2CCOCC2)n1-c1ccccc1 (stereo not drawn) | -3 | 1 | -48 | 10 | 1 | -5
Cc1scc(C(=O)N2CCN(c3ccc(Cl)cc3)CC2)c1C | 46 | 0.9 | -8 | 0 | 0.9 | 2
CC1(C)CC(=O)C2=C(C1)NC(Nc1nc3ccccc3o1)=NC21CCCCC1 | 2 | 1 | -80 | -9 | 1.1 | 59*
COC(=O)c1c(NC(=O)COC(=O)[C@@H](NS(=O)(=O)c2ccc(C)cc2)C(C)C)sc2c1CCC2 | 33 | 1 | -19 | -2 | 1 | 94*
COc1cccc(OC)c1-c1nn(-c2ncc(C(F)(F)F)cc2Cl)c(=O)o1 | / | / | -13 | 15 | / | /
O=C(Nc1cnn(Cc2ccc(F)cc2)c1)c1cc(-c2ccco2)on1 | 36 | 1 | -83 | -4 | 1.2 | 69*
CCc1cc(OCCOCCN(C)C)ccc1Cl | 8 | 1.1 | 9 | 18 | 1 | 98*
COCCn1nnnc1C(c1cccc(C#N)c1)N1CCCCCC1 (stereo not drawn) | 5 | 1.1 | 22 | 8 | 1 | -1
